Assay results pooled from the literature.

Cc1cc(Nc2ncc(Cl)c(Nc3ccccc3S(=O)(=O)C(C)C)n2)c(OC(C)C)cc1C1CCNCC1  inhibition (NCI-H2228; cell growth or viability, MTT; 5 µg/mL, 72 h): 93.5%
CCCCOc1ccc(-c2cnc3c(n2)CCCC3)cc1  IC50 (Haemonchus contortus; parasite motility; 48 h, larva): 6.9 µM
C[C@@H](Oc1cc(-c2cnn(C3CCNCC3)c2)cnc1N)c1c(Cl)ccc(F)c1Cl  inhibition (NCI-H2228; cell growth or viability, MTT; 0.04 µg/mL, 72 h): 45.9%
Cc1ccc(C(CS(=O)(=O)c2ccccc2)=NN=C2N=C(c3ccc(Br)cc3)CS2)cc1  viability (SK-MEL-23; cell growth or viability, MTT; 25 µM, 48 h): 54.9%
O=c1[nH]c(NCc2ccc(Cl)c(Cl)c2)nc2ncn(CCN3CCOCC3)c12  MIC (Eggerthella lenta; microbial growth, agar dilution; 48 h): > 32 µg/mL
CCCCOc1cccc(-c2cnc3c(n2)CCCC3)c1  IC50 (Haemonchus contortus; parasite motility; 24 h, larva): ~49.5 µM
Cc1ccc(C(CS(=O)(=O)c2ccccc2)=NNC2=NC(=O)C(=NNc3ccccc3)S2)cc1  viability (SK-MEL-23; cell growth or viability, MTT; 6.3 µM, 48 h): 36.3%
FC1CCN(C2(CNCc3ccc(-c4ccccc4Cl)o3)COC2)C1 (centres unmarked)  viability (A 172; cell growth or viability; 30 µM, 48 h): 60.4%
NC(=S)NN=C(CS(=O)(=O)c1ccccc1)c1ccc(F)cc1  viability (SK-MEL-23; cell growth or viability, MTT; 6.3 µM, 48 h): 53.8%
CCCCc1cccc(-c2cnc3c(n2)CCCC3)c1  IC50 (Haemonchus contortus; parasite motility; 48 h, larva): 23.3 µM
CCc1cc(Nc2cc(=O)n(CCCCO)c(=O)[nH]2)ccc1C  MIC (Eggerthella lenta; microbial growth, agar dilution; 48 h): > 32 µg/mL
O=C(Nc1ccccc1-c1ccc(F)c(F)c1)c1nccnc1C(F)(F)F  EC50 (Cladosporium cucumerinum; microbial growth): < 0.1 µg/mL
Cc1ccc(C(CS(=O)(=O)c2ccccc2)=NNc2nc(C)c(N=Nc3cccc(C)c3)s2)cc1  viability (SK-MEL-23; cell growth or viability, MTT; 25 µM, 48 h): 44%
CC(C)Oc1cccc(-c2cnc3c(n2)CCCC3)c1  IC50 (Haemonchus contortus; parasite motility; 48 h, larva): 42.4 µM
